Test results reported in ChEMBL document CHEMBL2203235, “Optimization of a natural product-based class of γ-secretase modulators” (J Med Chem, 2012).

Legend:
Liver microsomes = experiment: Metabolic stability in human liver microsomes at 1 uM after 60 mins by LC/MS/MS analysis; settings: 1 h
[1] = Ratio of drug uptake in brain to plasma in FVB mouse at 10 mg/kg, ip at 6 hrs; format: ADME, organism-based; parameters: dose 10 mg/kg, route intraperitoneal; settings: brain and plasma, read-out: BPR
Outline: (§1)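 Dosing was 10 mg/kg IP in MDR1 (P-gp) knockout mice and, identically, in wild-type FVB mice. Brain and plasma levels were taken 6 h after dosing to give a brain-to-plasma ratio.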

[2] = Modulation of gamma secretase in CHO-2B7 cells assessed as reduction in amyloid beta 40 level after 5 hrs by MSD ELISA; format: cell-based; settings: Cricetulus griseus, CHO-2B7, 5 h
[3] = Modulation of gamma secretase in CHO-2B7 cells assessed as reduction in amyloid beta 42 level after 5 hrs by MSD ELISA; format: cell-based; settings: Cricetulus griseus, CHO-2B7, 5 h
[4] = Ratio of drug uptake in brain to plasma in CD1 mouse at 1 mg/kg, iv at 6 hrs; settings: brain and plasma
[5] = Plasma concentration in CD1 mouse at 1 mg/kg, iv at 6 hrs
[6] = Ratio of drug uptake in brain to plasma in P-gp knockout mouse at 10 mg/kg, ip at 6 hrs; format: ADME, organism-based; parameters: dose 10 mg/kg, route intraperitoneal; settings: brain and plasma, read-out: BPR; outline: as §1
[7] = Drug uptake in CD1 mouse brain at 1 mg/kg, iv at 6 hrs
Mus musculus [8] = experiment: Antialzheimer activity in CD1 mouse assessed as reduction in amyloid beta 40 level at 100 mg/kg, ip at 6 hrs relative to vehicle-treated control; format: functional; parameters: scale not given: the % may be the effect or the level left; settings: route intraperitoneal
Outline: (§2)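 CD-1 mice received a single IP or PO dose (n = 12 per group) and were sampled at 6 h. Plasma and brain drug concentrations were measured in μM. Aβ42, Aβ40 and Aβ38 in brain homogenate are expressed as percent lowering versus vehicle. Statistical significance was assessed against vehicle.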

CHO [9] = experiment: Modulation of gamma secretase in CHO cells expressing human APP assessed as increase in amyloid beta (1 to 37) level at 3 uM after 6 hrs by LC/MS/MS analysis relative to control; format: cell-based; settings: Cricetulus griseus
Outline: (§3)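 Cells were treated at 3 μM or 2 μM. Secreted Aβ peptides (Aβ37, 38, 39, 40, 42) were quantified by immunoprecipitation followed by LC/MS/MS. Changes are expressed relative to vehicle-treated cells.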

[10] = Modulation of gamma secretase in CHO-2B7 cells assessed as reduction in amyloid beta 38 level after 5 hrs by MSD ELISA; format: cell-based; settings: Cricetulus griseus, CHO-2B7, 5 h
CHO [11] = experiment: Modulation of gamma secretase in CHO cells expressing human APP assessed as amyloid beta (1 to 40) level at 3 uM after 6 hrs by LC/MS/MS analysis (reference value: 10.2 ng); format: cell-based; settings: Cricetulus griseus; outline: as §3
Mus musculus [12] = experiment: Antialzheimer activity in CD1 mouse assessed as reduction in amyloid beta 42 level at 100 mg/kg, ip at 6 hrs relative to vehicle-treated control; format: functional; parameters: scale not given: the % may be the effect or the level left; settings: route intraperitoneal; outline: as §2
Mus musculus [13] = experiment: Antialzheimer activity in CD1 mouse assessed as reduction in amyloid beta 42 level at 30 mg/kg, ip at 6 hrs relative to vehicle-treated control; format: functional; parameters: scale not given: the % may be the effect or the level left; settings: route intraperitoneal; outline: as §2
CHO [14] = experiment: Modulation of gamma secretase in CHO cells expressing human APP assessed as amyloid beta (1 to 42) level at 3 uM after 6 hrs by LC/MS/MS analysis (reference value: 0.6 ng); format: cell-based; settings: Cricetulus griseus; outline: as §3
CHO [15] = experiment: Modulation of gamma secretase in CHO cells expressing human APP assessed as reduction amyloid beta (1 to 38) level at 3 uM after 6 hrs by LC/MS/MS analysis relative to control; format: cell-based; parameters: scale not given: the % may be the effect or the level left; settings: Cricetulus griseus; outline: as §3
Mus musculus [16] = experiment: Antialzheimer activity in CD1 mouse assessed as reduction in amyloid beta 40 level at 30 mg/kg, ip at 6 hrs relative to vehicle-treated control; format: functional; parameters: scale not given: the % may be the effect or the level left; settings: route intraperitoneal; outline: as §2
[17] = Ratio of drug uptake in brain to plasma in CD1 mouse at 30 mg/kg, po at 6 hrs; settings: brain and plasma
in vivo [18] = settings: CD1, mouse, po, 30 mg/kg
[19] = Half life in CD1 mouse at 1 mg/kg, iv; settings: in vivo
[20] = Plasma concentration in CD1 mouse at 30 mg/kg, ip at 6 hrs; format: ADME, organism-based; parameters: dose 30 mg/kg, route intraperitoneal; outline: as §2
CHO [21] = experiment: Modulation of gamma secretase in CHO cells expressing human APP assessed as increase in amyloid beta (1 to 39) level at 3 uM after 6 hrs by LC/MS/MS analysis relative to control; format: cell-based; settings: Cricetulus griseus; outline: as §3
SUP-T1 = experiment: Inhibition of notch-mediated NICD release in human SUP-T1 cells at 4 uM after 18 hrs by immunoblotting assay; format: cell-based
[22] = Drug uptake in CD1 mouse brain at 30 mg/kg, ip at 6 hrs; format: ADME, organism-based; parameters: dose 30 mg/kg, route intraperitoneal; settings: read-out: Drug uptake; outline: as §2
in vivo [23] = settings: CD1, mouse, po, 30 mg/kg; remark: listed apart in the source
[24] = Plasma concentration in CD1 mouse at 100 mg/kg, ip at 6 hrs; format: ADME, organism-based; parameters: dose 100 mg/kg, route intraperitoneal; outline: as §2
[25] = Clearance in CD1 mouse at 1 mg/kg, iv; settings: in vivo
[26] = Inhibition of gamma secretase in CHO-2B7 cells assessed as reduction in total amyloid beta level after 5 hrs by MSD ELISA; format: cell-based; settings: Cricetulus griseus, CHO-2B7, 5 h
Mus musculus [27] = experiment: Antialzheimer activity in CD1 mouse assessed as reduction in amyloid beta 38 level at 30 mg/kg, ip at 6 hrs relative to vehicle-treated control; format: functional; parameters: scale not given: the % may be the effect or the level left; settings: route intraperitoneal; outline: as §2
Mus musculus [28] = experiment: Antialzheimer activity in CD1 mouse assessed as reduction in amyloid beta 38 level at 100 mg/kg, ip at 6 hrs relative to vehicle-treated control; format: functional; parameters: scale not given: the % may be the effect or the level left; settings: route intraperitoneal; outline: as §2
[29] = Volume of distribution in CD1 mouse at 1 mg/kg, iv; settings: in vivo
[30] = Drug uptake in CD1 mouse brain at 100 mg/kg, ip at 6 hrs; format: ADME, organism-based; parameters: dose 100 mg/kg, route intraperitoneal; settings: read-out: Drug uptake; outline: as §2

**Q.** What does the source list for `CC(C)[C@@H](OC(=O)N1CCC1)[C@H]1C[C@@H](C)[C@H]2[C@H](O1)[C@H](O)[C@@]1(C)[C@@H]3CC[C@H]4C(C)(C)[C@@H](OC(=O)N(C)C5CN(C)C5)CC[C@@]45C[C@@]35CC[C@]21C`?
**A.** Stability (Liver microsomes): Stable; Kp at 6 h [1]: 0.035; IC50 [2]: 5400 nM; IC50 [3]: 91 nM; Kp at 6 h [4]: 0.04; concentration at 6 h [5]: 274 nM; Kp at 6 h [6]: 3.1; concentration at 6 h [7]: 11 nM

**Q.** With `CCO[C@@H]([C@H]1C[C@@H](C)[C@H]2[C@H](O1)[C@H](O)[C@@]1(C)[C@@H]3CC[C@H]4C(C)(C)[C@@H](O[C@H]5CN(CCOC)CCO5)CC[C@@]45C[C@@]35CC[C@]21C)C(C)(C)O` as the compound, how does the Activity (Mus musculus [8]) read?
**A.** The Activity was 30%.

**Q.** What about the Stability (Liver microsomes) of the same compound?
**A.** The Stability was “Stable”.

**Q.** What about the Activity (CHO [9]) of the same compound?
**A.** Its Activity is 50%.

**Q.** What about the IC50 [10] of the same compound?
**A.** The IC50 was 380 nM.

**Q.** And the Activity (CHO [11])?
**A.** The Activity was 6.2 ng.

**Q.** What about the Activity (Mus musculus [12]) of the same compound?
**A.** The Activity was 46%.

**Q.** What about the IC50 [2] of the same compound?
**A.** Its IC50 is 9900 nM.

**Q.** And the IC50 [3]?
**A.** Its IC50 is 270 nM.

**Q.** What about the Activity (Mus musculus [13]) of the same compound?
**A.** The Activity was 7%.

**Q.** What about the Activity (CHO [14]) of the same compound?
**A.** Its Activity is “Below limit of detection”.

**Q.** And the Activity (CHO [15])?
**A.** The Activity was 58%.

**Q.** And the Activity (Mus musculus [16])?
**A.** Its Activity is 8%.

**Q.** And the Kp at 6 h [17]?
**A.** The Kp at 6 h was 0.4.

**Q.** What about the bioavailability (in vivo [18]) of the same compound?
**A.** Its bioavailability is 19%.

**Q.** What about the half-life [19] of the same compound?
**A.** Its half-life is 2.5 h.

**Q.** What about the concentration at 6 h [20] of the same compound?
**A.** The concentration at 6 h was 2200 nM.

**Q.** What about the Activity (CHO [21]) of the same compound?
**A.** Its Activity is 310%.

**Q.** What about the inhibition (SUP-T1) of the same compound?
**A.** Its inhibition is 0%.

**Q.** And the concentration at 6 h [22]?
**A.** Its concentration at 6 h is 1600 nM.

**Q.** What about the Cmax (in vivo [23]) of the same compound?
**A.** Its Cmax is 3600 nM.

**Q.** And the Kp at 6 h [4]?
**A.** The Kp at 6 h was 0.26.

**Q.** What about the concentration at 6 h [24] of the same compound?
**A.** Its concentration at 6 h is 12000 nM.

**Q.** What about the clearance [25] of the same compound?
**A.** Its clearance is 4.83 mL/min/kg.

**Q.** What about the IC50 [26] of the same compound?
**A.** The IC50 was 12000 nM.

**Q.** And the Activity (Mus musculus [27])?
**A.** The Activity was 4%.

**Q.** What about the concentration at 6 h [5] of the same compound?
**A.** The concentration at 6 h was 35 nM.

**Q.** What about the Activity (Mus musculus [28]) of the same compound?
**A.** Its Activity is 31%.

**Q.** And the Vd [29]?
**A.** Its Vd is 0.42 L/kg.

**Q.** What about the concentration at 6 h [7] of the same compound?
**A.** The concentration at 6 h was 9 nM.

**Q.** And the concentration at 6 h [30]?
**A.** The concentration at 6 h was 23000 nM.
